Test results taken from ChEMBL document CHEMBL3588831, “Synthesis and in Vivo Evaluation of [123I]Melanin-Targeted Agents” (J Med Chem, 2015).

How the values were obtained:
[1] = Retention time of the compound by HPLC method; assay type: physicochemical
[2] = Drug distribution in eyes of C57BL/6J mouse bearing mouse B16F0 cells at 18 to 20 MBq, iv measured over 72 hrs by SPECT imaging study; assay type: ADME, organism-based, Eye; conditions: in vivo
In short: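 Female C57BL/6J mice (5–6 weeks) were inoculated s.c. on the left flank with 3 × 10^5 B16F0 cells in PBS and used after 11 days, with tumors 2–12 mm. Each received 18–20 MBq in 100 μL by lateral tail vein (n = 3 per tracer). Planar SPECT was done under isoflurane at 10–60 min, 3, 6, 24, 48 and 72 h. ROI pixel values were decay-corrected.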

Mus musculus [3] = assay: Biodistribution in tumor of C57BL/6J mouse bearing mouse B16F0 cells at 0.37 to 1.85 MBq, iv after 1 hr by gamma counting method; assay type: ADME, organism-based; conditions: in vivo
In short: (§1)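 Female C57BL/6J mice (5−6 weeks), s.c. inoculated on left flank with 3 × 10^5 B16F0 cells in Ca2+/Mg2+-free PBS, used 11 days later (tumors 2−12 mm). Radiotracer given via tail vein in 100 μL (~0.37 MBq for 1−24 h, 1.85 MBq for 48 h). Organs dissected, weighed, γ-counted, decay corrected. Expressed as % ID/g against injected-dose dilutions. Mean ± SEM, n = 5.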

Mus musculus [4] = assay: Biodistribution in tumor of C57BL/6J mouse bearing mouse B16F0 cells at 0.37 to 1.85 MBq, iv after 6 hrs by gamma counting method; assay type: ADME, organism-based; conditions: in vivo; in short: as §1
Mus musculus [5] = assay: Biodistribution in tumor of C57BL/6J mouse bearing mouse B16F0 cells at 0.37 to 1.85 MBq, iv after 16 hrs by gamma counting method; assay type: ADME, organism-based; conditions: in vivo; in short: as §1
Mus musculus [6] = assay: Biodistribution in tumor of C57BL/6J mouse bearing mouse B16F0 cells at 0.37 to 1.85 MBq, iv after 48 hrs by gamma counting method; assay type: ADME, organism-based; conditions: in vivo; in short: as §1
Mus musculus [7] = assay: Biodistribution in eyes of C57BL/6J mouse bearing mouse B16F0 cells at 0.37 to 1.85 MBq, iv after 1 hr by gamma counting method; assay type: ADME, organism-based, Eye; conditions: in vivo; in short: as §1
Mus musculus [8] = assay: Biodistribution in eyes of C57BL/6J mouse bearing mouse B16F0 cells at 0.37 to 1.85 MBq, iv after 48 hrs by gamma counting method; assay type: ADME, organism-based, Eye; conditions: in vivo; in short: as §1
Mus musculus [9] = assay: Biodistribution in large gastrointestinal tract of C57BL/6J mouse bearing mouse B16F0 cells at 0.37 to 1.85 MBq, iv after 1 hr by gamma counting method; assay type: ADME, organism-based, Large intestine; conditions: in vivo; in short: as §1
Mus musculus [10] = assay: Biodistribution in large gastrointestinal tract of C57BL/6J mouse bearing mouse B16F0 cells at 0.37 to 1.85 MBq, iv after 6 hrs by gamma counting method; assay type: ADME, organism-based; conditions: in vivo; in short: as §1
Mus musculus [11] = assay: Biodistribution in large gastrointestinal tract of C57BL/6J mouse bearing mouse B16F0 cells at 0.37 to 1.85 MBq, iv after 16 hrs by gamma counting method; assay type: ADME, organism-based, Large intestine; conditions: in vivo; in short: as §1
Mus musculus [12] = assay: Biodistribution in large gastrointestinal tract of C57BL/6J mouse bearing mouse B16F0 cells at 0.37 to 1.85 MBq, iv after 24 hrs by gamma counting method; assay type: ADME, organism-based, Large intestine; conditions: in vivo; in short: as §1
Mus musculus [13] = assay: Biodistribution in small gastrointestinal tract of C57BL/6J mouse bearing mouse B16F0 cells at 0.37 to 1.85 MBq, iv after 1 hr by gamma counting method; assay type: ADME, organism-based, Small intestine; conditions: in vivo; in short: as §1
Mus musculus [14] = assay: Biodistribution in small gastrointestinal tract of C57BL/6J mouse bearing mouse B16F0 cells at 0.37 to 1.85 MBq, iv after 3 hrs by gamma counting method; assay type: ADME, organism-based, Small intestine; conditions: in vivo; in short: as §1
Mus musculus [15] = assay: Biodistribution in small gastrointestinal tract of C57BL/6J mouse bearing mouse B16F0 cells at 0.37 to 1.85 MBq, iv after 6 hrs by gamma counting method; assay type: ADME, organism-based, Small intestine; conditions: in vivo; in short: as §1
Mus musculus [16] = assay: Biodistribution in small gastrointestinal tract of C57BL/6J mouse bearing mouse B16F0 cells at 0.37 to 1.85 MBq, iv after 24 hrs by gamma counting method; assay type: ADME, organism-based, Small intestine; conditions: in vivo; in short: as §1
Mus musculus [17] = assay: Biodistribution in thyroid gland of C57BL/6J mouse bearing mouse B16F0 cells at 0.37 to 1.85 MBq, iv after 3 hrs by gamma counting method; assay type: ADME, organism-based; conditions: in vivo; in short: as §1
Mus musculus [18] = assay: Biodistribution in thyroid gland of C57BL/6J mouse bearing mouse B16F0 cells at 0.37 to 1.85 MBq, iv after 6 hrs by gamma counting method; assay type: ADME, organism-based; conditions: in vivo; in short: as §1
Mus musculus [19] = assay: Biodistribution in thyroid gland of C57BL/6J mouse bearing mouse B16F0 cells at 0.37 to 1.85 MBq, iv after 16 hrs by gamma counting method; assay type: ADME, organism-based; conditions: in vivo; in short: as §1
Mus musculus [20] = assay: Biodistribution in thyroid gland of C57BL/6J mouse bearing mouse B16F0 cells at 0.37 to 1.85 MBq, iv after 24 hrs by gamma counting method; assay type: ADME, organism-based; conditions: in vivo; in short: as §1
Spleen [21] = assay: Biodistribution in spleen of C57BL/6J mouse bearing mouse B16F0 cells at 0.37 to 1.85 MBq, iv after 24 hrs by gamma counting method; assay type: ADME, organism-based; conditions: in vivo; in short: as §1
Spleen [22] = assay: Biodistribution in spleen of C57BL/6J mouse bearing mouse B16F0 cells at 0.37 to 1.85 MBq, iv after 48 hrs by gamma counting method; assay type: ADME, organism-based; conditions: in vivo; in short: as §1
Liver [23] = assay: Biodistribution in liver of C57BL/6J mouse bearing mouse B16F0 cells at 0.37 to 1.85 MBq, iv after 6 hrs by gamma counting method; assay type: ADME, organism-based; conditions: in vivo; in short: as §1
Liver [24] = assay: Biodistribution in liver of C57BL/6J mouse bearing mouse B16F0 cells at 0.37 to 1.85 MBq, iv after 16 hrs by gamma counting method; assay type: ADME, organism-based; conditions: in vivo; in short: as §1
Liver [25] = assay: Biodistribution in liver of C57BL/6J mouse bearing mouse B16F0 cells at 0.37 to 1.85 MBq, iv after 48 hrs by gamma counting method; assay type: ADME, organism-based; conditions: in vivo; in short: as §1
Kidney = assay: Biodistribution in kidney of C57BL/6J mouse bearing mouse B16F0 cells at 0.37 to 1.85 MBq, iv after 1 hr by gamma counting method; assay type: ADME, organism-based; conditions: in vivo; in short: as §1
[26] = Ratio of AUC in tumor to skin of C57BL/6J mouse bearing mouse B16F0 cells at 0.37 to 1.85 MBq, iv by gamma counting method; assay type: ADME, organism-based; conditions: in vivo
In short: (§2)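 Biodistribution in B16F0-bearing C57BL/6J mice given i.v. tail-vein tracer (~0.37 MBq for 1–24 h, 1.85 MBq for 48 h). Sacrifice at 1, 3, 6, 16, 24 and 48 h, then organs dissected, weighed and γ-counted as decay-corrected % ID/g. Tumor AUC divided by each organ AUC; mean of ratios ± SEM, n = 5.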

[27] = Ratio of AUC in tumor to eyes of C57BL/6J mouse bearing mouse B16F0 cells at 0.37 to 1.85 MBq, iv by gamma counting method; assay type: ADME, organism-based; conditions: in vivo; in short: as §2
Plasma = assay: Stability in plasma of C57BL/6J mouse bearing mouse B16F0 cells assessed as drug degradation at 0.37 to 1.85 MBq, iv after 24 hrs by radio-HPLC and radio-TLC method; assay type: ADME, organism-based; conditions: in vivo, in the assay text read “20 MBq” for “0.37 to 1.85 MBq”
In short: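 Tumor-bearing C57BL/6J mice were sampled 3 and 24 h after i.v. tracer. Tissue was sonicated in CH3CN/water (3:2) with cold iodo standard and KI, then centrifuged. Urine was diluted and spiked; plasma was spiked, with CH3CN precipitation for TLC. Intact fraction came from silica radio-TLC (spot matching standard Rf) and radio-HPLC with precolumn/C18 column switching.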

Row | SMILES | Retention_time [1] [min] | Drug uptake [2] | Drug uptake (Mus musculus [3]) [% ID/g] | Drug uptake (Mus musculus [4]) [% ID/g] | Drug uptake (Mus musculus [5]) [% ID/g] | Drug uptake (Mus musculus [6]) [% ID/g] | Drug uptake (Mus musculus [7]) [% ID/g] | Drug uptake (Mus musculus [8]) [% ID/g] | Drug uptake (Mus musculus [9]) [% ID/g] | Drug uptake (Mus musculus [10]) [% ID/g] | Drug uptake (Mus musculus [11]) [% ID/g] | Drug uptake (Mus musculus [12]) [% ID/g] | Drug uptake (Mus musculus [13]) [% ID/g] | Drug uptake (Mus musculus [14]) [% ID/g] | Drug uptake (Mus musculus [15]) [% ID/g] | Drug uptake (Mus musculus [16]) [% ID/g] | Drug uptake (Mus musculus [17]) [% ID/g] | Drug uptake (Mus musculus [18]) [% ID/g] | Drug uptake (Mus musculus [19]) [% ID/g] | Drug uptake (Mus musculus [20]) [% ID/g] | other results
1 | O=C(c1ccc2c(n1)NCCC2)N1CCN(Cc2ccc([123I])cc2)CC1 | 16.6 | Active | 19.2 | 32.5 | 20.4 | 5.6 | 40.3 | 19 | 7.9 | 87.1 | 2.3 | 1.7 | 45.6 | 63.8 | 11.5 | 0.8 | 2.7 | 2.7 | 2.5 | 2 | Drug uptake (Spleen [21]): 0.2 % ID/g; Drug uptake (Spleen [22]): 0.05 % ID/g; Drug uptake (Liver [23]): 6.3 % ID/g; Drug uptake (Liver [24]): 0.9 % ID/g; Drug uptake (Liver [25]): 0.2 % ID/g; Drug uptake (Kidney): 15.6 % ID/g; Ratio [26]: 40.9; Ratio [27]: 0.52; Stability (Plasma): Unstable
2 | O=C(c1ccc2cccnc2n1)N1CCN(Cc2ccc([123I])cc2)CC1 | 12.2 | Active | 17.1 | 19.4 | 18.4 | 13.1 | 32 | 31.6 | 3.2 | 18.6 | 1.8 | 1.4 | 14.4 | 14.1 | 6.1 | 0.9 | 2.2 | 3.5 | 1.6 | 2.9 | Drug uptake (Spleen [21]): 0.5 % ID/g; Drug uptake (Spleen [22]): 0.2 % ID/g; Drug uptake (Liver [23]): 10.1 % ID/g; Drug uptake (Liver [24]): 2.4 % ID/g; Drug uptake (Liver [25]): 0.7 % ID/g; Drug uptake (Kidney): 7.5 % ID/g; Ratio [26]: 45.3; Ratio [27]: 0.47; Stability (Plasma): Unstable
3 | O=C(CN1Cc2ccccc2C1=O)N1C[C@H]2CN(Cc3ccc([123I])cc3)C[C@H]2C1 | 16.7 | Active | 10.3 | 10.4 | 11.6 | 5 | 18.2 | 15.8 | 3.5 | 23.1 | 1.4 | 1 | 21.4 | 15.2 | 2.6 | 0.3 | 1.5 | 2.8 | 1 | 1 | Drug uptake (Spleen [21]): 0.05 % ID/g; Drug uptake (Spleen [22]): 0.09 % ID/g; Drug uptake (Liver [23]): 3.1 % ID/g; Drug uptake (Liver [24]): 0.7 % ID/g; Drug uptake (Liver [25]): 0.2 % ID/g; Drug uptake (Kidney): 15.8 % ID/g; Ratio [26]: 23.1; Ratio [27]: 0.42; Stability (Plasma): Unstable
4 | O=C(CN1Cc2ccccc2C1=O)NC1CCN(Cc2ccc([123I])cc2)CC1 | 14.8 | Active | 6.2 | 18.1 | 18.1 | 13.2 | 13.7 | 38.7 | 6.6 | 17.6 | 8.1 | 8 | 11.9 | 12 | 9.8 | 3.8 | 3.4 | 3.1 | 2.3 | 2.6 | Drug uptake (Spleen [21]): 1.2 % ID/g; Drug uptake (Spleen [22]): 0.1 % ID/g; Drug uptake (Liver [23]): 35.1 % ID/g; Drug uptake (Liver [24]): 7.1 % ID/g; Drug uptake (Liver [25]): 1.9 % ID/g; Drug uptake (Kidney): 8 % ID/g; Ratio [26]: 24.4; Ratio [27]: 0.44; Stability (Plasma): Unstable
